Data from ChEMBL document CHEMBL4680218, “Design and synthesis of tripeptidyl furylketones as selective inhibitors against the β5 subunit of human 20S proteasome” (Eur J Med Chem, 2020).
Activity calls are given as the source filed them.

Columns and labels:
[1] = Volume of distribution at steady state in Sprague-Dawley rat at 4 mg/kg, iv measured up to 48 hrs by LC-MS/MS analysis; conditions: in vivo
[2] = Cmax in Sprague-Dawley rat at 4 mg/kg, iv measured up to 48 hrs by LC-MS/MS analysis; type: ADME, organism-based; set-up: route intravenous, dose 4 mg/kg, time <=48; conditions: in vivo
[3] = Clearance in Sprague-Dawley rat at 4 mg/kg, iv measured up to 48 hrs by LC-MS/MS analysis; conditions: in vivo
[4] = Half life in Sprague-Dawley rat at 4 mg/kg, iv measured up to 48 hrs by LC-MS/MS analysis; conditions: in vivo
[5] = target: T1, Proteasome Macropain subunit MB1 (Homo sapiens) (UniProt P28074); assay: Irreversible inhibition of human 20S proteasome beta5 subunit assessed as residual enzyme activity using Suc-LLVY-Glo as substrate preincubated for 2 hrs followed by compound washout and further incubated for 4 hrs followed by substrate addition and measured after 10 mins by bioluminescent assay relative to control
T1 sequence (whole entry): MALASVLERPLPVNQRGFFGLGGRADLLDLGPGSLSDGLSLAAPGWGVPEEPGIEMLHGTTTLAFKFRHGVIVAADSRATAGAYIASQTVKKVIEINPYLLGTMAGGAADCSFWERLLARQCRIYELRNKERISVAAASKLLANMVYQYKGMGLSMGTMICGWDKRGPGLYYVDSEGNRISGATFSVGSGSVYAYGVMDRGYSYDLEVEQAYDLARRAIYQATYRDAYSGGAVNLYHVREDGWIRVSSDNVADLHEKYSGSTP
Procedure, shortened: (§1)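 Human 20S proteasome (8 μg/mL) was pre-incubated with inhibitor for 2 h at 25 °C. Samples were then washed five times in assay buffer on 100 kDa cut-off centrifugal filters (14,000 g, 5 min each) and recovered. After a further 4 h at 25 °C, Suc-LLVY-Glo was added and luminescence was read after 10 min. Unwashed samples held an extra 4 h served as the standard.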

in vivo = conditions: Sprague-Dawley, rat, iv, 4 mg/kg
[6] = Toxicity in BALB/c athymic nude mouse xenografted with human HCT-116 cells assessed as reduction in body weight at 5 mg/kg, iv administered twice a week for 28 days; type: organism-based; conditions: in vivo, 672 h, time 28 day
Procedure, shortened: (§2)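 Male nude mice had 1 × 10^7 HCT-116 cells in serum-free RPMI 1640 implanted subcutaneously in the right flank. At ~300 mm³ (about day 10) they were randomized, n=3/group. Dosing was by tail vein twice weekly (D1/D4) for four weeks: 10 mg/kg in 8% ethanol/2% Tween 80/90% water, or 5 mg/kg in 10% sulfobutylether-β-cyclodextrin, 10 mmol/L citrate pH 3.5. Caliper volume (length × width²)/2 and body weight were measured twice weekly.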

HCT-116 [7] = assay: Antitumour activity against human HCT-116 cells xenografted in BALB/c athymic nude mouse assessed as reduction in tumour growth at 5 mg/kg, iv administered twice a week for 28 days by caliper analysis; type: functional, organism-based; conditions: time 28.0 day; procedure, shortened: as §2
[8] = target: T1, Proteasome Macropain subunit MB1 (Homo sapiens); assay: Covalent binding affinity to human 20S proteasome beta5 subunit assessed as compound-tryptic digest TTTLAFKFR peptide adduct formation at 10 uM incubated for 2 hrs measured after overnight incubation with trypsin by LC-MS/MS analysis
Procedure, shortened: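 Purified human 20S proteasome (4 nM) was incubated with 10 μM inhibitor for 2 h at room temperature, then quenched and denatured with acetonitrile. Trypsin (1:50) digestion ran overnight at 37 °C, followed by C18 desalting. Nano-LC-MS/MS used a 0.1% formic acid water/acetonitrile gradient. Adducts were searched against UniProt at ±10 ppm precursor and ±0.02 Da fragment tolerance, allowing 2 missed cleavages.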

[9] = target: T1, Proteasome Macropain subunit MB1 (Homo sapiens); assay: Binding affinity to immobilized human 20S proteasome beta 5 subunit assessed as association rate constant by SPR analysis
Procedure, shortened: (§3)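 Purified human constitutive 20S proteasome was immobilised on a CM5 chip. Analyte was a 2-fold series from 25 to 1.56 µM in running buffer (10 mM phosphate, 2.7 mM KCl, 137 mM NaCl, 0.05% P20, 5% DMSO, pH 7.4). Flow was 30 µL/min, with 60 s association and 60 s dissociation. Responses were normalised by molecular weight, and kon/koff came from a 1:1 binding fit.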

[10] = target: T1, Proteasome Macropain subunit MB1 (Homo sapiens); assay: Binding affinity to immobilized human 20S proteasome beta 5 subunit assessed as dissociation rate constant by SPR analysis; procedure, shortened: as §3
HeLa = assay: Cytotoxicity against human HeLa cells assessed as reduction in cell viability after 72 hrs by Cell Titer-Glo assay; type: functional, cell-based
Procedure, shortened: (§4)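 Cells were cultured in their respective media with 10% FBS, seeded from log phase at 1000 cells/well, and given compound after 18–24 h. After 72 h, an equal volume of CellTiter-Glo reagent was added and luminescence was read at 37 °C. IC50 came from dose-response curve fits; values are mean ± SD of three independent experiments, each in biological triplicate.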

HCT-116 [11] = assay: Cytotoxicity against human HCT-116 cells assessed as reduction in cell viability after 72 hrs by Cell Titer-Glo assay; type: functional, cell-based; conditions: HCT-116, 72 h; procedure, shortened: as §4
A549 = assay: Cytotoxicity against human A549 cells assessed as reduction in cell viability after 72 hrs by Cell Titer-Glo assay; type: functional, cell-based; conditions: A549, 72 h; procedure, shortened: as §4
[12] = target: T2, Proteasome Macropain subunit MB1 (Homo sapiens, UniProt P28074); assay: Inhibition of chymotrypsin-like activity of human 20S proteasome beta5 subunit using Suc-LLVY-Glo as substrate incubated for 2 hrs followed by substrate addition and measured for 10 mins by bioluminescent assay
T2 sequence (P28074 whole entry): T1 sequence (whole entry)
Procedure, shortened: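 Human constitutive 20S proteasome (1 μg/mL) was combined with compound serially diluted in 10 mM HEPES pH 7.6, with final DMSO 1% (v/v). After 2 h at 25 °C, Suc-LLVY-Glo (CT-L), Z-LRR-Glo (T-L) or Z-nLPnLD-Glo (C-L) reagent was added. Luminescence was read over 10 min, and IC50 was taken from inhibition rates.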

[13] = Cytotoxicity against human PC3M1E8 cells assessed as reduction in cell viability after 72 hrs by Cell Titer-Glo assay; type: functional, cell-based; conditions: PC3M1E8, 72 h; procedure, shortened: as §4
HT-29 = assay: Cytotoxicity against human HT-29 cells assessed as reduction in cell viability after 72 hrs by Cell Titer-Glo assay; type: functional, cell-based; conditions: HT-29, 72 h; procedure, shortened: as §4
[14] = Cmax in Sprague-Dawley rat at 5 mg/kg, iv measured up to 48 hrs by LC-MS/MS analysis; type: ADME, organism-based; set-up: route intravenous, dose 5 mg/kg, time <=48; conditions: in vivo
Procedure, shortened: (§5)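 Male Sprague-Dawley rats, three per group, fasted 12 h, then given a single intravenous dose of 5 mg/kg in 8% ethanol, 2% Tween 80 and 90% sterile water. Blood was drawn from the venous plexus at the inner canthus into heparin tubes at 5, 15 and 30 min and at 1, 2, 4, 8, 24, 32 and 48 h. Plasma was quantified by LC-MS/MS against an internal standard.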

[15] = AUC(0 to t) in Sprague-Dawley rat at 5 mg/kg, iv measured up to 48 hrs by LC-MS/MS analysis; type: ADME, organism-based; set-up: route intravenous, dose 5 mg/kg, time <=48; conditions: in vivo; procedure, shortened: as §5
[16] = Toxicity in BALB/c athymic nude mouse xenografted with human HCT-116 cells assessed as reduction in body weight at 10 mg/kg, iv administered twice a week for 28 days; type: organism-based; conditions: in vivo, 672 h, time 28 day; procedure, shortened: as §2
[17] = Clearance in Sprague-Dawley rat at 5 mg/kg, iv measured up to 48 hrs by LC-MS/MS analysis; type: ADME, organism-based; conditions: in vivo; procedure, shortened: as §5
HEK293 = assay: Cytotoxicity against human HEK293 cells assessed as reduction in cell viability after 72 hrs by Cell Titer-Glo assay; type: cell-based; conditions: HEK293, 72 h; procedure, shortened: as §4
HCT-116 [18] = assay: Cell cycle arrest in human HCT-116 cells assessed as accumulation at G1 phase at 1 uM after 24 hrs by propidium iodide staining based flow cytometric analysis (reference value: 29%); type: functional
[19] = target: T1, Proteasome Macropain subunit MB1 (Homo sapiens); assay: Reversible inhibition of human 20S proteasome beta5 subunit assessed as residual enzyme activity using Suc-LLVY-Glo as substrate preincubated for 2 hrs followed by compound washout and further incubated for 4 hrs followed by substrate addition and measured after 10 mins by bioluminescent assay relative to control; procedure, shortened: as §1
[20] = target: T1, Proteasome Macropain subunit MB1 (Homo sapiens); assay: Inhibition of chymotrypsin-like activity of human 20S proteasome beta5 subunit at 50 uM using Suc-LLVY-Glo as substrate incubated for 2 hrs followed by substrate addition and measured for 10 mins by bioluminescent assay relative to control; conditions: time 130.0 min
Procedure, shortened: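 Human constitutive 20S proteasome (1 µg/mL) was incubated with compound for 2 h at 25 °C in 10 mM HEPES pH 7.6 with 1% DMSO final. Suc-LLVY-Glo substrate was then added, and luminescence was read over 10 min. Inhibition rate was calculated against the uninhibited signal.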

HCT-116 [21] = assay: Cell cycle arrest in human HCT-116 cells assessed as accumulation at S phase at 1 uM after 24 hrs by propidium iodide staining based flow cytometric analysis (reference value: 50%); type: functional
[22] = Volume of distribution at steady state in Sprague-Dawley rat at 5 mg/kg, iv measured up to 48 hrs by LC-MS/MS analysis; type: ADME, organism-based; conditions: in vivo, read-out: Vdss; procedure, shortened: as §5
[23] = target: T1, Proteasome Macropain subunit MB1 (Homo sapiens); assay: Covalent binding affinity to human 20S proteasome beta5 subunit assessed as methyl hemi-ketal formation using H2O-CH3CN as mobile phase by HPLC analysis
HCT-116 [24] = assay: Cell cycle arrest in human HCT-116 cells assessed as accumulation at G2/M phase at 1 uM after 24 hrs by propidium iodide staining based flow cytometric analysis (reference value: 21%); type: functional
A-375 = assay: Cytotoxicity against human A-375 cells assessed as reduction in cell viability after 72 hrs by Cell Titer-Glo assay; type: functional, cell-based; conditions: A-375, 72 h; procedure, shortened: as §4
BGC-823 = assay: Cytotoxicity against human BGC-823 cells assessed as reduction in cell viability after 72 hrs by Cell Titer-Glo assay; type: functional, cell-based; conditions: BGC-823, 72 h; procedure, shortened: as §4
[25] = MRT in Sprague-Dawley rat at 5 mg/kg, iv measured up to 48 hrs by LC-MS/MS analysis; type: ADME, organism-based; conditions: in vivo; procedure, shortened: as §5
[26] = target: T1, Proteasome Macropain subunit MB1 (Homo sapiens); assay: Covalent binding affinity to human 20S proteasome beta5 subunit assessed as hemi-ketal formation using H2O-MeOH as mobile phase by HPLC analysis
[27] = Half life in Sprague-Dawley rat at 5 mg/kg, iv measured up to 48 hrs by LC-MS/MS analysis; type: ADME, organism-based; conditions: in vivo; procedure, shortened: as §5
[28] = target: T2, Proteasome Macropain subunit MB1; assay: Binding affinity to immobilized human 20S proteasome beta 5 subunit by SPR analysis
Procedure, shortened: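 SPR used purified human 20S proteasome coupled to a CM5 chip. Analytes were 2-fold series from 25 to 1.56 μM in PBS-P running buffer (pH 7.4, 0.05% P20) with 5% DMSO, flowed at 30 μL/min with 60 s association and 60 s dissociation. Data were normalized by molecular weight and fitted to a 1:1 Langmuir model; KD is from the rate constants.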

CC(C)C[C@H](NC(=O)[C@H](CCc1ccccc1)NC(=O)CN1CCOCC1)C(=O)N[C@@H](Cc1ccccc1)C(=O)N[C@@H](CC(C)C)C(=O)[C@@]1(C)CO1 [CARFILZOMIB]
Vd at 48 h [1]: 0.3 L/kg
Cmax [2]: 27800 ng/mL
clearance at 48 h [3]: 195 mL/min/kg
half-life at 48 h [4]: 17 min
Activity [5]: 10%
AUC(0-t) at 48 h (in vivo): 343 ng·h/mL
Activity [6]: Non-Toxic
Activity (HCT-116 [7]): Active
Activity [8]: Active

COC[C@H](NC(=O)[C@H](CC(=O)NCC(C)(C)C)NS(=O)(=O)c1ccc(C)cc1)C(=O)N[C@@H](CC(C)C)C(=O)c1ccco1
Ka [9]: 4210 M⁻¹ s⁻¹
Kdiss [10]: 0.0192 s⁻¹
IC50 (HeLa): 670 nM
IC50 (HCT-116 [11]): 280 nM
IC50 (A549): 1300 nM
IC50 [12]: 180 nM
IC50 [13]: 570 nM
IC50 (HT-29): 730 nM
Cmax [14]: 2010 ng/mL
AUC(0-t) at 48 h [15]: 680 ng·h/mL
Activity [16]: Non-Toxic
clearance [17]: 33.3 mL/min/kg
IC50 (HEK293): > 50000 nM
Activity (HCT-116 [18]): 9%
Activity [19]: < 30%
inhibition [20]: > 50%
Activity (HCT-116 [21]): 14%
Vd [22]: 0.66 L/kg
Activity [23]: inactive
Activity (HCT-116 [24]): 77%
IC50 (A-375): 880 nM
IC50 (BGC-823): 770 nM
MRT [25]: 20.2 min
Activity [26]: 27%
half-life [27]: 13.8 min
Activity [8]: inactive
Kd [28]: 4800 nM
